Assay outcomes (PubChem)
Rows were chosen to be rich in hits. Some 2.4% of all compounds tested hit in one or more screens of this group.
GSTO1 counter = GSTO1 inhibition, counter-screen for RBBP9 inhibitors; P78417; recombinant GSTO1, activity-based probe fluorescence polarization; inhibition, % at 5.96 µM; hit rate 1.1% among 300,000;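 active means inhibition above the campaign mean inhibition plus 3 SD, cut at about 35% in these data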;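 further: 0% = GSTO1-1 with DMSO and 100% = wells lacking GSTO1-1 enzyme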
SIAE inh = blocks human sialic acid acetylesterase; Q9HAT2; SIAE FP-Rh probe binding, fluorescence polarization; hit rate 0.69% among 370,000; inhibition, % at 9.66 µM; AID 1053197;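 active means inhibition above a cutoff: mean of compounds within the control limits plus 3 SD of those, cut at about 17% in these data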;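 further: 0% = plate median of compound wells and 100% = probe without SIAE protein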
Target sequence (Q9HAT2 whole entry, looked up): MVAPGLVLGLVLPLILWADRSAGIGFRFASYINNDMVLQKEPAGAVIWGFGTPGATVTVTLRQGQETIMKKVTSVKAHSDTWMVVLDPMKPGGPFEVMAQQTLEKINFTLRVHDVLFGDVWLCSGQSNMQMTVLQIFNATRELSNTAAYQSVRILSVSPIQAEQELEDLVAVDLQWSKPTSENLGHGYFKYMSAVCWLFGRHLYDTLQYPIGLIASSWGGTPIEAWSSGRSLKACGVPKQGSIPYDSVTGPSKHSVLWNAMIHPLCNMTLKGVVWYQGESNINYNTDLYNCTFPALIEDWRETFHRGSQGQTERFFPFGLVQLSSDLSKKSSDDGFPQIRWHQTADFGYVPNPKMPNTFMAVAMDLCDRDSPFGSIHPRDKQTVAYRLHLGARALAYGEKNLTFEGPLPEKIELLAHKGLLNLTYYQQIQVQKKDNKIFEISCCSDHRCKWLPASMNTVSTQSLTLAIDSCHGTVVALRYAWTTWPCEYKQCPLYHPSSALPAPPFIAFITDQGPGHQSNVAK
TCR CD3 inh = inhibitors of human TCR-CD3 interaction. TAMRA-labeled TCR probe fluorescence, biochemical. inhibition, % at 9.4 µM. hit rate 0.37% among 360,000;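 further: recombinant mutant TCR 2C K166C tagged with TAMRA read by polarization; 0% = receptor in buffer alone and 100% = receptor with positive control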
Apaf1 inhib = human Apaf-1 inhibition | O14727 | reconstituted apoptosome caspase-3 activity, DEVD-Rh110 fluorescence | inhibition, % at 20 µM | hit rate 0.71% among 330,000; active means inhibition of at least 40% at 20 µM;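 further: plate controls were DMSO wells for no effect and DEVD-CHO caspase inhibitor wells for full effect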
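System: Apoptosome proteins | Medium: Hepes pH 7.5 with detergent and BSA | Also added: Cytochrome c trigger plus (Z-DEVD)2-Rh110 caspase-3 substrate | Incubation: 30 min compound preincubation, 50 min activation, room temperature | Detection: Rhodamine 110 fluorescence at Ex 480/Em 540 nm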
TDP2 inh = TDP2 (human) inhibition, absorbance primary screen; hit rate 0.34% among 370,000; O95551; AID 720702; inhibition, % at 12.8 µM; recombinant TDP2, T5PNP hydrolysis, p-nitrophenol absorbance 415 nm;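 active means inhibition above the mean of all tested compounds plus 3 SD, set per campaign, cut at about 25% in these data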;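 further: 0% = DMSO with enzyme and 100% = buffer with substrate but no TDP2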
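System – recombinant human TDP2 · Quantity – TDP2 enzyme at 120 nM final · Doses – single concentration, 12.8 µM nominal, with 1% DMSO · Incubation – 2 h at 37 °C · Measured by – epi absorbance of p-nitrophenol freed from T5PNP by hydrolysis · Read-out – % inhibition relative to enzyme-containing and enzyme-free wells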
PAD4 FP inh = inhibitors of human PAD4 | hit rate 0.41% among 330,000 | inhibition, % at 6.36 µM | Q9UM07 | recombinant PAD4, RCA probe fluorescence polarization;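 active means percent inhibition above a cutoff equal to the mean of all tested compounds plus 3 SD, cut at about 15% in these data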;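 further: 0% = PAD4 with RCA probe and DMSO and 100% = probe without PAD4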
PAD4 FP conf = PAD4 (human) inhibition, confirmed | shares compounds with PAD4 FP inh | recombinant PAD4, RCA probe fluorescence polarization | inhibition, % at 6.36 µM | hit rate 28% among 1,200 | AID 488796;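 active means mean inhibition across replicates above the hit cutoff set by the earlier primary screen, cut at about 15% in these data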;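 further: inhibitors block active-site labeling by the probe so polarization falls; 0% = PAD4 with probe and DMSO and 100% = probe without PAD4 enzyme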
Apaf-1 inh conf2 = confirmation of Apaf-1 inhibitors | AID 504614 | hit rate 25% among 1,800 | reconstituted apoptosome, caspase-3 DEVD-Rh110 fluorescence | shares compounds with Apaf1 inhib | inhibition, % at 20 µM;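 active means mean inhibition of at least 40% at 20 µM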;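 further: plate controls were DMSO wells for no effect and DEVD-CHO caspase inhibitor control wells for full effect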
Rh110 interf inh = Rh110 signal interference in Apaf-1 inhibitor counter-screen | shares compounds with Apaf1 inhib | Rh110 fluorescence interference, quenched caspase reaction | activation (fluorescence interference), % at 20 µM | 1,800 tested, under 10 active | AID 504615;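 active means signal rise of 40% or more at 20 µM, treated as a fluorescence artifact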
BSA probe FL = BSA probe counter-screen for TCR-CD3 inhibitors; shares compounds with TCR CD3 inh; TAMRA-labeled BSA probe fluorescence counterscreen; inhibition, % at 9.4 µM; hit rate 10% among 1,200; AID 652035; in the data active means inhibition above about 23%;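 further: 0% = buffer low control and 100% = reference high control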
TCR-CD3 conf = confirmation of human TCR-CD3 interaction inhibitors; inhibition, % at 9.4 µM; hit rate 48% among 1,200; TAMRA-labeled TCR probe fluorescence binding assay; shares compounds with TCR CD3 inh
TDP2 confirm = human TDP2 inhibition, confirmation; shares compounds with TDP2 inh; recombinant human TDP2, absorbance read-out; inhibition, % at 12.8 µM; hit rate 22% among 1,100; AID 743263; in the data active means inhibition above about 25%;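 further: 0% = vehicle with enzyme and 100% = no enzyme buffer only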
Active calls of the source: *; x = no result shown. Unless noted, no stated cut-off is given here; in the data, active means inhibition above about 19%; inactive means the rest.

SMILES	GSTO1 counter	SIAE inh	TCR CD3 inh	Apaf1 inhib	TDP2 inh	PAD4 FP inh	PAD4 FP conf	others
CCc1nnc(N/N=C/c2ccc(O)c(OC)c2)n1N	20	2	0	-11	79*	38*	2	TDP2 confirm=14
Cc1cc2cc(CNC(=O)C(C)Oc3ccccc3)ccc2n1C (stereo not drawn)	11	6	45*	4	9	29*	4	BSA probe FL=4;TCR-CD3 conf=4
O=C(NC1CCCCC1)C(c1ccc(F)cc1)N(Cc1cccs1)C(=O)CN1C(=O)c2ccccc2S1(=O)=O (stereo not drawn)	2	0	-4	-5	-11	-1	x
c1ccc(Nc2cc(Nc3ccccc3)[nH]n2)cc1	4	-2	-5	5	75*	31*	8	TDP2 confirm=6
COc1cccc(-c2noc(-c3cccnc3)n2)c1	4	-3	-6	4	-7	-4	x
COc1ccc(C=NNc2ccc(S(=O)(=O)Nc3ccccc3C(=O)O)cc2[N+](=O)[O-])c(OC)c1	x	x	x	7	x	3	x
CC1CCC/C(=C\Nc2ccc(O)cc2)C1=O (stereo not drawn)	37*	16	24*	34	8	28*	9	BSA probe FL=2;TCR-CD3 conf=3
CC(=O)Nc1ccc(Nc2c3c4c(cccc4n(C)c2=O)C(=O)c2ccccc2-3)cc1	9	6	21*	2	-2	19*	23*	BSA probe FL=55*;TCR-CD3 conf=37*
O=C(O)CCNc1ccc(NCCC(=O)O)c2c1C(=O)c1ccccc1C2=O	18	13	28*	-12	4	22*	11	BSA probe FL=13;TCR-CD3 conf=42*
N#CCCn1[nH]c(-c2ccccc2)cc1=O	39*	11	-7	72*	85*	51*	3	Apaf-1 inh conf2=15;Rh110 interf inh=4;TDP2 confirm=11
CN(C)c1cc[n+](CC(=O)N2c3ccccc3Sc3ccccc32)cc1	8	3	1	-2	13	-6	x
COc1cccc(C=Nc2ccc(N3CCOCC3)cc2)c1O	5	9	4	5	24	3	x
O=C(CCC1CCCCC1)NC1=NCCS1	0	-3	-1	1	-2	1	x
CCCCCCCC(=O)NNC(=O)c1c(O)c2ccccc2[nH]c1=O	1	1	15	-8	-2	-3	x
Cc1oc2cc(O)ccc2c(=O)c1-c1nncn1-c1ccccc1	7	4	25*	2	-2	18*	16*	BSA probe FL=27*;TCR-CD3 conf=23*
Cc1sc2ncn(CC(=O)NCC(=O)N(C)C3CCCCC3)c(=O)c2c1C	4	1	-1	-1	-7	2	x
COc1ccc(NC(=O)C2CCCN(C(=O)c3ccc(Cl)cc3)C2)cc1Cl (stereo not drawn)	x	1	-2	12	-9	0	x
Cc1[nH]c2ccccc2c1/C=N/Nc1ccccn1	x	4	2	x	1	x	x
Cc1[nH][nH]c(=O)c1C(c1ccc(-c2cccc(C(=O)O)c2)o1)c1c(C)[nH][nH]c1=O	33	10	11	78*	63*	33*	-12	Apaf-1 inh conf2=31;Rh110 interf inh=9;TDP2 confirm=31*
COc1ccccc1-c1c(C)oc2c(CN3CCCC(C)C3)c(O)ccc2c1=O (stereo not drawn)	x	3	7	3	14	x	x
Cc1[nH]c2ccccc2c1/C=N/Nc1nncn1N	23	9	0	0	74*	35*	7	TDP2 confirm=4
Cc1ccc(-n2nc(C)c3c2OC(N)=C(C#N)C3c2ccc(F)cc2)cc1 (stereo not drawn)	42*	2	5	3	49*	43*	-1	TDP2 confirm=0
COc1ncnc2c1NC1=C(S2)C(=NCCC(=O)O)CC(C)(C)C1	3	-5	29*	7	5	20*	24*	BSA probe FL=53*;TCR-CD3 conf=41*
CCN(CC)c1ccc(C(=O)c2ccccc2C(=O)O)c(O)c1	10	11	40*	-2	2	21*	26*	BSA probe FL=56*;TCR-CD3 conf=36*
CCOC(=O)c1[nH]c2ccc(OC)cc2c1NC(=O)c1ccc(OC)c(OC)c1	7	-1	-2	4	-12	1	x
SMILES	GSTO1 counter	SIAE inh	TCR CD3 inh	Apaf1 inhib	TDP2 inh	PAD4 FP inh	PAD4 FP conf	others
COc1ccccc1C1=CN(Cc2ccccc2)CCC1=O	x	-3	0	6	2	6	x
O=C1Cc2ccccc2C(c2ccc(Cl)cc2Cl)N1 (stereo not drawn)	10	3	12	-1	-8	4	x
CCOC(=O)C1=C(COC(=O)c2ccc([N+](=O)[O-])s2)NC(=O)NC1C (stereo not drawn)	x	-1	-7	46*	39*	26*	17*	Apaf-1 inh conf2=38;Rh110 interf inh=3;TDP2 confirm=41*
CCc1nnc(N/N=C\c2ccc(OC(C)=O)c(OC)c2)n1N	21	5	4	1	54*	25*	0	TDP2 confirm=4
Nc1ccc(-c2c3ccc(=O)cc-3oc3cc(O)ccc23)cc1C(=O)O	-2	13	38*	17	-15	23*	33*	BSA probe FL=49*;TCR-CD3 conf=34*
O=C(NNC(=O)c1cccc2ccccc12)c1ccc(Cl)cc1Cl	x	1	7	x	-3	x	x
O=C(C1CC(=O)N(c2ccccc2)C1)N1CCC(c2nc3ccccc3[nH]2)CC1 (stereo not drawn)	-7	1	-13	3	-9	6	x
Cc1ccc(Nc2cc(=O)oc3ccccc23)c(C)c1	-3	3	8	5	-5	2	x
O=C(NC1CCCC1)C(c1ccc(F)cc1)N(Cc1ccc(F)cc1)C(=O)c1ccn[nH]1 (stereo not drawn)	-7	-2	2	2	-4	2	x
CC(C)Cc1nc2oc3c(=O)[nH]cnc3c2c2c1CCCC2	1	-3	3	8	9	-7	x
COc1ccc(-n2nc3c(c2NC(=O)CC(C)C)CS(=O)C3)cc1 (stereo not drawn)	4	-5	12	0	-5	5	x
Cc1nn(-c2cccc(Cl)c2)c2c1C(c1cccnc1)C(C#N)=C(N)O2 (stereo not drawn)	7	10	-1	32	60*	62*	-8	TDP2 confirm=7
